Measured values published in ChEMBL document CHEMBL1137731, “Cytotoxicity and TOP1-targeting activity of 8- and 9-amino derivatives of 5-butyl- and 5-(2-N,N-dimethylamino)ethyl-5H-dibenzo[c,h][1,6]naphthyridin-6-ones” (Eur J Med Chem, 2009).

Tests used:
Homo sapiens = organism: Homo sapiens; test: Inhibition of human recombinant topoisomerase 1 expressed in Escherichia coli assessed as drug level causing 10% mediated DNA cleavage relative to topotecan
Method in brief: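 Recombinant human TOP1, expressed in E. coli as a T7-system fusion protein, was incubated with drug and 3′-end-labelled plasmid YepG for 30 min at room temperature. Reactions were stopped with SDS and proteinase K (1 h, 37 °C), alkali-denatured, and run on a neutral agarose gel. The read-out was the concentration giving 10% cleavage, expressed relative to topotecan set at 1.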

P388 = test: Cytotoxicity against mouse P388 cells by MTT method; assay type: functional, cell-based
Method in brief: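 MTT assay with P388 mouse leukaemia cells grown in suspension at 37 °C, 5% CO2, in RPMI with 10% heat-inactivated FBS, 2 mM L-glutamine and penicillin/streptomycin. Cells were exposed continuously to varying drug concentrations for 4 days, with a drug-free control, and MTT was read at day 4. The IC50 came from at least two assays, each in six replicate wells.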

[1] = Cytotoxicity against human KB3-1 cells by MTT method; assay type: functional, cell-based; details: KB 3-1
[2] = Cytotoxicity against multidrug resistant human KBV1 cells overexpressing MDR1 by MTT method; assay type: functional, cell-based; details: KB-V1
[3] = Cytotoxicity against multidrug resistant human KBH5.0 cells overexpressing BCRP by MTT method; assay type: functional, cell-based; details: KBH5.0 cell
RPMI8402 (human) = test: Cytotoxicity against human RPMI8402 cells by MTT method; details: RPMI-8402

Structure (SMILES)	Activity (Homo sapiens)	IC50 (P388) [nM]	IC50 [1] [nM]	IC50 [2] [nM]	IC50 [3] [nM]	IC50 (RPMI8402 (human)) [nM]
CN(C)CCn1c(=O)c2cc(N)ccc2c2cnc3cc4c(cc3c21)OCO4	8	40	230	280	330	90
CCCCn1c(=O)c2ccc(NC(=O)CN(C)C)cc2c2cnc3cc4c(cc3c21)OCO4	> 20	600	900	2000	1900	300
CN(C)CCn1c(=O)c2ccc([N+](=O)[O-])cc2c2cnc3cc4c(cc3c21)OCO4	0.1	5	5	4	5	2
CCCCn1c(=O)c2ccc([N+](=O)[O-])cc2c2cnc3cc4c(cc3c21)OCO4	> 10	700	310	850	360	480
CN(C)CCn1c(=O)c2ccc(NC(=O)CN(C)C)cc2c2cnc3cc4c(cc3c21)OCO4	> 20	35	36	190	120	35
CC[C@@]1(O)C(=O)OCc2c1cc1n(c2=O)Cc2cc3c(CN(C)C)c(O)ccc3nc2-1 [TOPOTECAN]	–	45	40	440	440	21
CN(C)CCn1c(=O)c2cc(NC(=O)CN(C)C)ccc2c2cnc3cc4c(cc3c21)OCO4	> 20	100	180	600	240	120
CCCCn1c(=O)c2cc(NCCN(C)C)ccc2c2cnc3cc4c(cc3c21)OCO4	> 20	780	1700	3200	1700	1570
CN(C)CCn1c(=O)c2ccc(N)cc2c2cnc3cc4c(cc3c21)OCO4	0.5	28	130	130	150	33
CN(C)CCNc1ccc2c(=O)n(CCN(C)C)c3c4cc5c(cc4ncc3c2c1)OCO5	> 20	60	120	550	320	850
CCCCn1c(=O)c2cc(NC(=O)CN(C)C)ccc2c2cnc3cc4c(cc3c21)OCO4	> 20	250	1500	2600	1600	330
CCCCn1c(=O)c2ccc(NCCN(C)C)cc2c2cnc3cc4c(cc3c21)OCO4	> 20	1800	3000	4500	3500	1800
CN(C)CCNc1ccc2c(c1)c(=O)n(CCN(C)C)c1c3cc4c(cc3ncc21)OCO4	> 20	40	50	410	300	120
CCCCn1c(=O)c2cc(N)ccc2c2cnc3cc4c(cc3c21)OCO4	> 20	280	3200	2500	3500	1250
CCCCn1c(=O)c2ccc(N)cc2c2cnc3cc4c(cc3c21)OCO4	> 20	6000	5800	2500	3500	3500
CC[C@@]1(O)C(=O)OCc2c1cc1n(c2=O)Cc2cc3ccccc3nc2-1 [CAMPTOTHECIN]	0.2	14	–	–	–	6
CN(C)CCn1c(=O)c2cc([N+](=O)[O-])ccc2c2cnc3cc4c(cc3c21)OCO4	0.2	9	26	25	25	5
CCCCn1c(=O)c2cc([N+](=O)[O-])ccc2c2cnc3cc4c(cc3c21)OCO4	> 10	150	400	300	500	2400
